Only some compounds are listed: those with a hit (about 1.6% of all), similar ones and a draw of the others.
Dynein transport: blocks dynein driven cargo transport along microtubules. 3617.4 mouse cells, GR-EGFP nuclear translocation imaging; test concentration mostly 20 µM; stimulated with dexamethasone, 1 µM; hits give low values. z-score, hits read low. 0.47% of 220,000 active;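 active means plate z-score of nuclear minus cytoplasmic receptor signal below a set negative limit, without overly bright fluorescence or cell loss, cut at about -3.5 in these data, passing the limit was not always enough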;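 further: z-score of nuclear minus cytoplasmic ring GR-EGFP intensity difference per well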
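medium = tetracycline-free induction medium containing charcoal-stripped FBS | probe or stimulus = dexamethasone, 1.0 µM final | timing = 48 h induction, then 1 h compound, then 30 min agonist, 37 °C | detection = automated 10x imaging of fixed Hoechst-stained cells | read-out basis = nuclear versus cytoplasmic GR-EGFP signal, averaged per well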
TLR9-MyD88 inh: inhibitors of human TLR9-MyD88 binding. AID 504734. CHO BLA complementation TLR9-MyD88, CCF4 FRET ratio. inhibition, % at 4.98 µM. Q9NR96+Q99836. 0.21% of 340,000 active;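 active means inhibition above the mean over all tested compounds plus 3 SD, cut at about 21% in these data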;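 further: 0% = DMSO only wells and 100% = clavulanate BLA inhibitor control wells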
Target sequence (Q99836 whole entry, looked up): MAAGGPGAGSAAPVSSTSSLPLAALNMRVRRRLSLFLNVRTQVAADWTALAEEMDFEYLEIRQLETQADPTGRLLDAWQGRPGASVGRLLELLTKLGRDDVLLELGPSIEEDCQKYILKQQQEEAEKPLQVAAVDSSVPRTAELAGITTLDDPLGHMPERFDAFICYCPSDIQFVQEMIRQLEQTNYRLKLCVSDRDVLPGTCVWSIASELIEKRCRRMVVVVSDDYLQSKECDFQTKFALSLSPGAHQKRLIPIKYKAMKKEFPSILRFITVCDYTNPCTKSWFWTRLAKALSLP
Target sequence (Q9NR96 whole entry, looked up): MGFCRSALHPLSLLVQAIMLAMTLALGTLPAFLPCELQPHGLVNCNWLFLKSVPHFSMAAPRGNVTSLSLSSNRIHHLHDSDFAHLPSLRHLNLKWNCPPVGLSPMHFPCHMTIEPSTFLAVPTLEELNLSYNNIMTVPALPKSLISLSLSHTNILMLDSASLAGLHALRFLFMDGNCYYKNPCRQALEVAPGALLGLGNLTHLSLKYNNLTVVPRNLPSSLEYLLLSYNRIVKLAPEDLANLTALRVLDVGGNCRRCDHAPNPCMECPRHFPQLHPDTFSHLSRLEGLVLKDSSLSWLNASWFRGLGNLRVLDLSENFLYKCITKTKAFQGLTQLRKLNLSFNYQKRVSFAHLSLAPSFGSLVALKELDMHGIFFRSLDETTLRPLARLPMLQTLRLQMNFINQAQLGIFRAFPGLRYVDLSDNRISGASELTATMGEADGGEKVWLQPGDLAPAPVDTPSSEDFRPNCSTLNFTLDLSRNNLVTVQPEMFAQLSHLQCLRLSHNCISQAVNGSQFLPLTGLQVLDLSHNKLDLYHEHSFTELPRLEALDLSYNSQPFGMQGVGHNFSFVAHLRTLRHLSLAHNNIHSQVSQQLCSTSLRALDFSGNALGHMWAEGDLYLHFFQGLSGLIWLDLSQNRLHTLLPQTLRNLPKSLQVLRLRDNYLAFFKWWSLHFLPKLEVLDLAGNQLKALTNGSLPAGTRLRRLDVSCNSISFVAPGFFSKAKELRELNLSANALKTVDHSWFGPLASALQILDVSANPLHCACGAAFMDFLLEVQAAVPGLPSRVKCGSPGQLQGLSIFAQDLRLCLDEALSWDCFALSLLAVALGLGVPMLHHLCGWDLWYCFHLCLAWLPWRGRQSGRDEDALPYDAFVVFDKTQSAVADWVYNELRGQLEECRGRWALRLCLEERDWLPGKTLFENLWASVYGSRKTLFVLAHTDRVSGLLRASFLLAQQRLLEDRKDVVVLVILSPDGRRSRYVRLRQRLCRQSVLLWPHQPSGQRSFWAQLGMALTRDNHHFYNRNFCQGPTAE
TLR4-MyD88 BLA: inhibitors of human TLR4-MyD88 binding. O00206+Q99836. inhibition, % at 8.4 µM. HeLa CL3-4 TLR4/MyD88 BLA complementation, FRET ratio. AID 861. 0.18% of 200,000 active; in the data active means inhibition above about 25%;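 further: 0% = vehicle and 100% = reference inhibitor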
ABHD5 PLIN5 PPI: blocks binding of human ABHD5 to perilipin-5 | 0.78% of 360,000 active | inhibition, % at 4 µM | Q00G26+Q8WTS1 | AID 602281 | Split G. princeps luciferase complementation, luminescence, 4 h;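 active means inhibition above the mean inhibition across every tested compound plus 3 SD, cut at about 22% in these data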;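 further: 0% = DMSO only wells and the 100% control is not disclosed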
Beta2AR agonist: human beta-2 adrenergic receptor agonism by FAP; Am2.2-beta2AR cells, FAP receptor internalization, flow cytometry; response, % (concentration not given with the values); 0.43% of 340,000 active;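 active means response above a set limit, near 3 SD of response in nonfluorescent compounds, cut at about 42% in these data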
NOD2-RIPK2 inh: inhibitors of human NOD2-RIPK2 interaction; O43353; CHO BLA complementation NOD2-RIPK2, CCF4 ratio; inhibition, % at 4.98 µM; 0.38% of 360,000 active; AID 624267; in the data active means inhibition above about 21%;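 further: 0% = vehicle only and 100% = reference blocker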
ABHD5-PLIN5 conf: confirmation of human ABHD5-PLIN5 interaction inhibitors. 67% of 2,200 active. biochemical ABHD5-PLIN5 interaction, luminescence. shares compounds with ABHD5 PLIN5 PPI. inhibition, % at 4 µM; in the data active means inhibition above about 23%;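 further: 0% = DMSO vehicle wells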
HNF4 counter: HNF4 split-luciferase signal hit, counter-screen | shares compounds with ABHD5 PLIN5 PPI | HNF4 dimerization, luminescence, biochemical | inhibition, % at 4 µM | 77% of 2,200 active | AID 651674;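 active means mean inhibition across replicate wells exceeding the computed hit threshold, cut at about 13% in these data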;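 further: light from luciferase halves that rejoin when HNF4 fusion proteins dimerize; 0% = DMSO only wells and the 100% control is not given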
* hit, by the source's call; . = no result shown.

SMILES	Dynein transport	TLR9-MyD88 inh	TLR4-MyD88 BLA	ABHD5 PLIN5 PPI	Beta2AR agonist	NOD2-RIPK2 inh	ABHD5-PLIN5 conf	HNF4 counter
NC(=O)COc1ccc(C(=O)/C=C2/C(=O)Nc3ccccc32)cc1	.	0	.	54*	24	6	55*	89*
COc1ccccc1C(=O)N/N=C(\C)CC(=O)Nc1ccccc1NC(C)=O	.	-2	.	10	18	-10	.	.
CCc1nc2ccc(C(=O)N3CCN(S(=O)(=O)CC)CC3)cn2c1N(C)C(=O)c1cccc(OC)c1	.	.	.	3	.	0	.	.
CCOC(=O)c1c(-c2ccc(C)o2)csc1NC(=O)CN1CCOCC1	-0.53	-9	0	5	8	0	.	.
O=C(C=Cc1cccc(O)c1)c1ccccc1O	.	-4	.	45*	56*	3	93*	75*
CCCCCCSc1ccc(-c2nc3cnccn3c2NC2CCCCC2)cc1	.	.	.	-3	.	-5	.	.
CC1=NOC(=O)/C1=C\c1ccc(-c2cc(Cl)ccc2Cl)o1	-0.018	7	5	39*	80*	3	85*	86*
O=C1C(=Cc2ccc(Cl)cc2)Cc2ccccc21	.	.	.	14	.	-15	.	.
Cc1ccc(NS(=O)(=O)c2cccc(C(=O)NCC(c3ccco3)N3CCCCC3)c2)cc1 (configuration not stated)	.	-2	.	-1	5	5	.	.
O=C(c1ccc(Cl)cc1)C(CN1CCCC1)c1ccccc1 (configuration not stated)	.	2	.	48*	34	18	53*	103*
C#CCOCCOCCOCCNc1nc(N2CCN(C(=O)Cn3cc(CC(C)O)nn3)CC2)nc(N2CCN(C(=O)[C@H]([C@@H](C)CC)n3cc(CCCCN)nn3)CC2)n1 (some centres not stated)	.	-13	.	-3	1	2	.	.
Oc1ccc(C[C@H]2CN([C@@H](Cc3ccc(O)cc3)CN3CCC[C@@H]3CN3C(=S)NC[C@@H]3Cc3ccccc3)C(=S)N2CC2CCCCCC2)cc1	.	.	.	16	.	-3	.	.
CC1(C(=O)NS(=O)(=O)Cc2cccc(Cl)c2)CCN1C(=O)Cc1cccs1 (configuration not stated)	.	.	.	9	.	-9	.	.
CC1(C(=O)Nc2ccc(F)c(Cl)c2)Cc2c(-c3ccccc3)ccnc2O1 (configuration not stated)	.	.	.	5	.	11	.	.
O=c1[nH]c(Sc2ccc([N+](=O)[O-])cc2[N+](=O)[O-])nc2ccccc12	.	8	.	41*	4	16	41*	33*
NC(=O)CC(NC(=O)Cc1ccc(Cl)cc1)c1ccc(N2CCN(c3ccccn3)CC2)c([N+](=O)[O-])c1 (configuration not stated)	.	7	.	8	25	0	.	.
CSc1nc(=O)[nH]nc1Sc1ccccc1	.	10	.	33*	.	14	48*	53*
Cc1cccc(C)c1NC(=O)C[N+](C)(C)CC(O)COc1cccc2ccccc12 (configuration not stated)	0.032	0	-1	47*	-7	-6	34*	17*
CCOc1ccc(CCN2C(=S)N([C@@H](Cc3ccc(O)cc3)CN3CCC[C@@H]3CN3C(=S)NC[C@@H]3CC(C)C)C[C@@H]2CC(C)C)cc1	.	.	.	28*	.	-7	7	9
O=[N+]([O-])c1ccccc1S(=O)(=O)Nc1ccc(S(=O)(=O)N2CCCC2)cc1	.	-10	.	33*	1	3	34*	48*
CCOc1cc(CNCCCN2CCOCC2)cc(Br)c1OCC(=O)Nc1cccc(C(F)(F)F)c1	-0.25	3	3	25*	18	6	17	15*
CCC(=O)N1N=C(c2cccs2)CC1c1ccc(OC)cc1 (configuration not stated)	.	6	.	0	-4	-12	.	.
COC(=O)c1ccc2c(c1)C(C)(C)C(/C=C/c1ccccc1O)=[N+]2C	-3.2	14	10	64*	62*	17	98*	95*
O=C(N/N=C/c1ccccc1OC(=O)c1ccc2c(c1)OCO2)c1cccc(F)c1	0.063	0	9	-3	-4	4	.	.
CCCCNC(=O)COC(=O)c1c2c(nc3ccccc13)CCC2	.	3	.	-4	0	2	.	.
SMILES	Dynein transport	TLR9-MyD88 inh	TLR4-MyD88 BLA	ABHD5 PLIN5 PPI	Beta2AR agonist	NOD2-RIPK2 inh	ABHD5-PLIN5 conf	HNF4 counter
CCCCCCCCCc1conc1C(=O)/C=C/c1ccco1	.	.	.	25*	.	-4	26*	21*
Cc1nc2ccccc2c(=O)n1-c1cccc(NC(=O)c2cccs2)c1	.	-8	.	12	-4	-2	.	.
CCCn1c(=N)n(CC(O)COc2ccc(C)cc2)c2ccccc21 (configuration not stated)	-0.54	-5	.	-5	10	-2	.	.
CCOC(=O)c1nn(-c2ccccc2)c(=O)c2c(N)scc12	0.81	-3	2	25*	-1	-5	-23	95*
COc1cc(CNCCCN2CCOCC2)cc(Br)c1OCc1ccc(Cl)cc1	5.8	2	10	35*	39	10	17	1
Cc1ccc(-c2csc(NC(=O)C[n+]3cc(-c4ccccc4)n4c3CCC4)n2)cc1	0.31	.	.	14	-5	-2	.	.
Cc1cccc(/C=C/C(=O)c2ccc([N+](=O)[O-])o2)c1	.	4	.	77*	87*	6	104*	108*
CN1CCN(C2=Cc3ccccc3Sc3cc(F)ccc32)CC1	-1.3	4	0	23*	-3	-10	15	11
O=C1CCN(CCc2ccccc2)CCN1[C@H](CSc1ccc(Br)cc1)c1ccccc1	-0.23	-2	.	2	-11	-3	.	.
COc1cccc(N2[C@@H](CC(C)=O)c3ccc(/C=C/C(C)=O)cc3S2(=O)=O)c1	.	-1	.	32*	5	2	65*	57*
Cc1ccc(C(=O)c2ccccc2C(=O)OCC(=O)Nc2cccc([N+](=O)[O-])c2)cc1	1	0	-3	-4	4	5	.	.
Clc1ccc(/C=C\c2nccc3c2[nH]c2ccccc23)cc1	-0.34	-74	-107	-14	-1	-57	.	.
O=C1C=CC(=Nc2ccc3c(c2)Cc2cc(F)ccc2-3)O1	.	0	.	29*	9	-5	33*	60*
CC(=O)Nc1cc(-c2ccc(C(=O)NC3CC3)cc2)cn2c(-c3cccc(C(F)(F)F)c3)cnc12	.	.	.	13	.	1	.	.
O=C1C=CC(O)C2(CO)OC12 (configuration not stated)	.	0	.	67*	.	9	91*	91*
COc1ccc(NC(=O)c2cccc(OC(=S)N3CCOCC3)c2)cc1	-0.012	0	.	12	6	-22	.	.
